ChEMBL document CHEMBL4145666, “In Search of Selectivity in Inhibition of ADAM10” (ACS Med Chem Lett, 2018)
pKi: −log10 of the molar value. Activity calls are given as the source filed them. The calls are words filed in the database; no cut-off is given here.

Assays:
[1] = biological target: Macrophage metalloelastase (Homo sapiens, UniProt P39900); assay: Inhibition of recombinant human MMP12 catalytic domain using Mca-PLGL-DpaAR-NH2 as substrate by fluorescence spectrophotometric method
How it was run: (§1)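 Enzymes and their substrates were obtained as in earlier work, and inhibition was run by a previously reported protocol. Ki values were measured in triplicate.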

Neutrophil collagenase = Neutrophil collagenase (Homo sapiens, UniProt P22894); assay: Inhibition of recombinant human MMP8 catalytic domain (Phe99 to Gln269 residues) expressed in Escherichia coli using McaKPLGL-Dpa-AR-NH2 as substrate by fluorescence spectrophotometric method; how it was run: as §1
[2] = biological target: Disintegrin and metalloproteinase domain-containing protein 17 (Homo sapiens, UniProt P78536); assay: Inhibition of recombinant human C-terminal His6-tagged ADAM17 (Arg215 to Asn671 residues) expressed in baculovirus infected Sf21 cells using Mca-PLAQAV-Dpa-RSSSR-NH2 as substrate by fluorescence spectrophotometric method; how it was run: as §1
[3] = biological target: T1, Interstitial collagenase (Homo sapiens) (UniProt P03956); assay: Inhibition of recombinant human MMP1 catalytic domain (Phe100 to Gln268 residues) expressed in Escherichia coli at 10 uM using McaKPLGL-Dpa-AR-NH2 as substrate by fluorescence spectrophotometric method
T1 sequence (whole entry): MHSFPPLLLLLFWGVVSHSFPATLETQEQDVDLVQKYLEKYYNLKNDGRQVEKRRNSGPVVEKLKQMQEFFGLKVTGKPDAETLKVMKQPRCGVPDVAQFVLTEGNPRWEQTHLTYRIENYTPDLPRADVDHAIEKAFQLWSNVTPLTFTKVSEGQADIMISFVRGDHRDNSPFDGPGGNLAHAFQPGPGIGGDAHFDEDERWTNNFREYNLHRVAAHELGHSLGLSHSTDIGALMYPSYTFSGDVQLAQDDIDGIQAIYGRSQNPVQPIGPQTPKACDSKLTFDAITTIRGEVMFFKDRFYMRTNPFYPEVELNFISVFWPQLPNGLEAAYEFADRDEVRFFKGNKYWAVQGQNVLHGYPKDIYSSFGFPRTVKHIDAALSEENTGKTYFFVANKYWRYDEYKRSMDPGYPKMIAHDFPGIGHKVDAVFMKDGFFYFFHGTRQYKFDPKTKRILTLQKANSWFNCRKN
How it was run: (§2)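 Single inhibitor concentration of 10 μM, reported as percent inhibition. Enzymes and substrates as in earlier work, with inhibition run by a previously reported protocol.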

[4] = biological target: Stromelysin-1 (Homo sapiens) (UniProt P08254); assay: Inhibition of recombinant human MMP3 catalytic domain expressed in Escherichia coli at 10 uM using MOCAc-Arg-Pro-LysPro-Val-Glu-Nva-Trp-Arg-Lys(Dnp)-NH2 as substrate by fluorescence spectrophotometric method relative to control; how it was run: as §2
[5] = biological target: T2, Matrilysin (Homo sapiens) (UniProt P09237); assay: Inhibition of recombinant human MMP7 expressed in Escherichia coli using MOCAc-Pro-Leu-Gly-Leu-A2pr(Dnp)-Ala-Arg-NH2 as substrate at 10 uM by fluorescence spectrophotometric method; how it was run: as §2
T2 sequence (whole entry): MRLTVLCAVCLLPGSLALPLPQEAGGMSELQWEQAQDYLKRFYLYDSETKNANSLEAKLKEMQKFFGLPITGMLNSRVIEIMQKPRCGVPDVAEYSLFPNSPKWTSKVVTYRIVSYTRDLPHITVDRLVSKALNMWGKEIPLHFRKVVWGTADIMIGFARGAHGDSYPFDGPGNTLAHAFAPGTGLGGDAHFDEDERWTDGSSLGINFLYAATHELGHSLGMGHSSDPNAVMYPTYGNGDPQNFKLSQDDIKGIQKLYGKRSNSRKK

[6] = biological target: Matrix metalloproteinase-9 (Homo sapiens) (UniProt P14780); assay: Inhibition of recombinant human MMP9 catalytic domain (Phe107 to Pro449 residues) expressed in Escherichia coli using MOCAc-Pro-Leu-Gly-Leu-A2pr(Dnp)-Ala-Arg-NH2 as substrate at 10 uM by fluorescence spectrophotometric method relative to control; how it was run: as §2
[7] = biological target: Matrix metalloproteinase-14 (Homo sapiens) (UniProt P50281); assay: Inhibition of recombinant human MMP14 catalytic domain (89 to 265 residues) expressed in Escherichia coli using MOCAc-Pro-Leu-Gly-Leu-A2pr(Dnp)-Ala-Arg-NH2 as substrate at 10 uM by fluorescence spectrophotometric method relative to control; how it was run: as §2
[8] = biological target: T3, Disintegrin and metalloproteinase domain-containing protein 9 (Homo sapiens) (UniProt Q13443); assay: Inhibition of recombinant human C-terminal His10-tagged ADAM9 (Ala206 to Asp697 residues) expressed in mouse cells using McaPLAQAV-Dpa-RSSSR-NH2 as substrate at 10 uM by fluorescence spectrophotometric method relative to control; how it was run: as §2
T3 sequence (whole entry): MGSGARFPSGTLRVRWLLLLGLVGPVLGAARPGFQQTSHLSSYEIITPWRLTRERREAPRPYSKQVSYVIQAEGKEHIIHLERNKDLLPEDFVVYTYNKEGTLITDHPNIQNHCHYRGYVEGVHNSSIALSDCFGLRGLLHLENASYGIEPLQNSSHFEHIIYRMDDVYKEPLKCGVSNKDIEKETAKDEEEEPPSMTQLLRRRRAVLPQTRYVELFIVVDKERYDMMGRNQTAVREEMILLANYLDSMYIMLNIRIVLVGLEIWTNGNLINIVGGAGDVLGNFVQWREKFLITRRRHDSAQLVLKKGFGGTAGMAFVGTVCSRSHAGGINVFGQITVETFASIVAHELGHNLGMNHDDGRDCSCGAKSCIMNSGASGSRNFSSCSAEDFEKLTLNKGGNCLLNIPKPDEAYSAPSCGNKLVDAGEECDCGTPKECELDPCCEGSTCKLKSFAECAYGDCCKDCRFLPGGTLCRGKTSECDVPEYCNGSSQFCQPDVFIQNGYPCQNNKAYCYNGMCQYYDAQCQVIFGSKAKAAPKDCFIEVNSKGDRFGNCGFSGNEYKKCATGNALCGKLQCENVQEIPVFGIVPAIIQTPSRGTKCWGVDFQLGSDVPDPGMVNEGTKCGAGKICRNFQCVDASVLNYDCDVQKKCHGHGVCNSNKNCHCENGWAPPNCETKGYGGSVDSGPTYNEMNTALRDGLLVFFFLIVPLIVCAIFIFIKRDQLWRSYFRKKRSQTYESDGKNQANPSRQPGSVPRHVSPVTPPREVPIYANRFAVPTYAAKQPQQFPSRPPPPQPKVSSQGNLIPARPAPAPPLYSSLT

[9] = biological target: T4, Disintegrin and metalloproteinase domain-containing protein 10 (Homo sapiens, UniProt O14672); assay: Inhibition of recombinant human C-terminal His10-tagged ADAM10 (Thr214 to Glu672 residues) expressed in baculovirus infected Sf21 cells using McaKPLGL-Dpa-AR-NH2 as substrate by fluorescence spectrophotometric method; how it was run: as §1
T4 sequence (O14672 whole entry): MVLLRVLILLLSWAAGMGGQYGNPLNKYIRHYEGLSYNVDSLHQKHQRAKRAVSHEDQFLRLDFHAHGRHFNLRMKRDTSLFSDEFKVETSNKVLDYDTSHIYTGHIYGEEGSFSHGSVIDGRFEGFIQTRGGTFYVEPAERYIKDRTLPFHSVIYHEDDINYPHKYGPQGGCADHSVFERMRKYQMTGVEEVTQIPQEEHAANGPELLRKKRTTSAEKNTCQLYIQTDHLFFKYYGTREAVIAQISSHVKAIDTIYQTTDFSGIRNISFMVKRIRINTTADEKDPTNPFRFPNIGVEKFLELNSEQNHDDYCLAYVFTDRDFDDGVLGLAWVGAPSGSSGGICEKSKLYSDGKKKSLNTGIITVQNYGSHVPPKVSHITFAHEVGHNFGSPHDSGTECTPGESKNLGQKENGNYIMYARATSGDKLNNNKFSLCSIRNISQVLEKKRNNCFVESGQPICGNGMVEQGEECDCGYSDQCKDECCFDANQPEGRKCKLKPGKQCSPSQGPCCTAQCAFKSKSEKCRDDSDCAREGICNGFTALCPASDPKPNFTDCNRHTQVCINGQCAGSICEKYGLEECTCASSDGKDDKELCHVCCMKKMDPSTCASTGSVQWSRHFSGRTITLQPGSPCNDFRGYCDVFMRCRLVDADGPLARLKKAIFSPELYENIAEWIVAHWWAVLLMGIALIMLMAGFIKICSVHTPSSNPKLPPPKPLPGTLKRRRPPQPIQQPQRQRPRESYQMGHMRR

[10] = Elimination half life in CD-1 mouse brain at 10 mg/kg, ip by UPLC analysis; format: ADME, organism-based; conditions: read-out: beta t1/2
How it was run: (§3)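 Male CD-1 mice, 6–7 weeks old, about 30 g, fed and watered ad libitum. Single dose of 10 mg/kg ip or 25 mg/kg sc, given as 100 μL formulation; n = 3 per time point per route. At set times, blood was taken by cardiac puncture with heparinized syringes and spun to plasma. Brains were harvested after transcardiac saline perfusion, weighed and flash-frozen. Brain levels are in pmol/mg tissue.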

[11] = Primary phase half life in CD-1 mouse brain at 10 mg/kg, ip by UPLC analysis; format: ADME, organism-based; conditions: read-out: alphat1/2; how it was run: as §3
Mus musculus [12] = assay: Time at which plasma concentration stays above in-vitro Ki for ADAM10 in CD-1 mouse at 10 mg/kg, ip by UPLC analysis; format: ADME, organism-based; conditions: in vivo; how it was run: as §3
Mus musculus [13] = assay: Time at which brain concentration stays above in-vitro Ki for ADAM10 in CD-1 mouse at 10 mg/kg, ip by UPLC analysis; format: ADME, organism-based; conditions: in vivo; how it was run: as §3
Mus musculus [14] = assay: Time at which brain concentration stays above in-vitro Ki for ADAM10 in CD-1 mouse at 25 mg/kg, sc by UPLC analysis; format: ADME, organism-based; conditions: in vivo; how it was run: as §3

Sequence of Stromelysin-1 (Homo sapiens) (P08254 100-477 limits assumed): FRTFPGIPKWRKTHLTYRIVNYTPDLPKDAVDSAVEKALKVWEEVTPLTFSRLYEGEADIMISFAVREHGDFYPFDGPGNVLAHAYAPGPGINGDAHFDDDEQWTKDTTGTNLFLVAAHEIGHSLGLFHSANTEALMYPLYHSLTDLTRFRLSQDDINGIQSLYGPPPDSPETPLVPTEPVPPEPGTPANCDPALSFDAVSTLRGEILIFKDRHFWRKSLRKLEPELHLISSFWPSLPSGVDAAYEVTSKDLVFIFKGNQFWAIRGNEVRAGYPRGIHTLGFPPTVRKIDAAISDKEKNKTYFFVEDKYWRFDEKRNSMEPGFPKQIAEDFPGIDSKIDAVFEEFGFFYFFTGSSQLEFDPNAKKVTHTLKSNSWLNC
Sequence of Matrix metalloproteinase-9 (Homo sapiens) (P14780 whole entry, the tested form may be a part): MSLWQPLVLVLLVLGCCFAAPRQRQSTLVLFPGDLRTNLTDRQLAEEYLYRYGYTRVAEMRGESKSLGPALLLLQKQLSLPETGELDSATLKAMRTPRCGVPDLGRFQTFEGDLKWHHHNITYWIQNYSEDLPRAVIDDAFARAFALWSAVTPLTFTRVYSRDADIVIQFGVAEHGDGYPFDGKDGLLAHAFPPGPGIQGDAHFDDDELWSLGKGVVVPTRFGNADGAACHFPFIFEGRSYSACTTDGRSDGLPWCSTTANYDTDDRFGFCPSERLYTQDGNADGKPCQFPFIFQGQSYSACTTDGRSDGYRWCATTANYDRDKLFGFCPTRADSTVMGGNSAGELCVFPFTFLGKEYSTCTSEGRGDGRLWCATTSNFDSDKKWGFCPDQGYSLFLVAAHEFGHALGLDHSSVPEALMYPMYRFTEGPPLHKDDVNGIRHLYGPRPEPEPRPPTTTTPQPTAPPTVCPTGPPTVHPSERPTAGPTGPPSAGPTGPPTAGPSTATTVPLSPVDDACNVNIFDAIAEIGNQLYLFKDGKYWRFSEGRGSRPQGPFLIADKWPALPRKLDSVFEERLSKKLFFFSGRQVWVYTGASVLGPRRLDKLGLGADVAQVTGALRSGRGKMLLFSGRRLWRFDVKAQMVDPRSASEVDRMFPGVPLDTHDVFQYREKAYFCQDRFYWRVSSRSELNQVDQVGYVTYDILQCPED
Sequence of Neutrophil collagenase (P22894 whole entry, the tested form may be a part): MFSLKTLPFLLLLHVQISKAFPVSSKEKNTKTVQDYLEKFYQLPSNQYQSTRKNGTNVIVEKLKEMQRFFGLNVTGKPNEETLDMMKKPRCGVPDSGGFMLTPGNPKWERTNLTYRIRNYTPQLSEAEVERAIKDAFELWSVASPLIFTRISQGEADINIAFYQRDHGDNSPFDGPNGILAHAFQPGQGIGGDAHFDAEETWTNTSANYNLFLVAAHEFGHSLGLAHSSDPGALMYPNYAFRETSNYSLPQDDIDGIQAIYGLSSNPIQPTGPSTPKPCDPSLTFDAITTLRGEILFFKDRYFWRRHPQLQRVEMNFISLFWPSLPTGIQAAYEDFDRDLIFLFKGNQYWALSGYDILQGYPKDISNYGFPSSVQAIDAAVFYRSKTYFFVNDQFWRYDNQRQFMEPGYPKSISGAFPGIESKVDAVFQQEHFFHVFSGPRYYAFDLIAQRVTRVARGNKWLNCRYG
Sequence of Disintegrin and metalloproteinase domain-containing protein 17 (P78536 whole entry, the tested form may be a part): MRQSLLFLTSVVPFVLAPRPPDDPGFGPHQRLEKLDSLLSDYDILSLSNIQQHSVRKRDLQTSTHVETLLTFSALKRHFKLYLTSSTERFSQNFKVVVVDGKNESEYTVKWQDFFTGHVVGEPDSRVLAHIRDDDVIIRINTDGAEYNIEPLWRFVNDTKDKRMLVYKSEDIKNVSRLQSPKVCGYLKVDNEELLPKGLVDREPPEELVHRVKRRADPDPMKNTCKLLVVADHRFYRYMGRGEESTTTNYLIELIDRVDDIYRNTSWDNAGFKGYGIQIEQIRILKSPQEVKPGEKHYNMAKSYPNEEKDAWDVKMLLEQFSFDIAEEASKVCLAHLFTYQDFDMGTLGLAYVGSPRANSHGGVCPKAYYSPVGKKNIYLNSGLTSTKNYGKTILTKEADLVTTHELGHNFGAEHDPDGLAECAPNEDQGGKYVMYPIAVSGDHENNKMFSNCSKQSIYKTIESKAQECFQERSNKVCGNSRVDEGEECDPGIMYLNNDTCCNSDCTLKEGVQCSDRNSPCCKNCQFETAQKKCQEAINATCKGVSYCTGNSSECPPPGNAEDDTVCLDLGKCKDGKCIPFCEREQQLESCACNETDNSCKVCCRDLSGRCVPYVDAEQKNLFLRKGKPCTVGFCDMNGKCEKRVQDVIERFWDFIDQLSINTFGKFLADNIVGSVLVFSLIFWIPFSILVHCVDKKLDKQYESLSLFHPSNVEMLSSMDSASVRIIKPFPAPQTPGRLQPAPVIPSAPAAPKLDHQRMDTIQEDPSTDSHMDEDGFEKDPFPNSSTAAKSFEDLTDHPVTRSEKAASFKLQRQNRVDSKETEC
Sequence of Macrophage metalloelastase (P39900 whole entry, the tested form may be a part): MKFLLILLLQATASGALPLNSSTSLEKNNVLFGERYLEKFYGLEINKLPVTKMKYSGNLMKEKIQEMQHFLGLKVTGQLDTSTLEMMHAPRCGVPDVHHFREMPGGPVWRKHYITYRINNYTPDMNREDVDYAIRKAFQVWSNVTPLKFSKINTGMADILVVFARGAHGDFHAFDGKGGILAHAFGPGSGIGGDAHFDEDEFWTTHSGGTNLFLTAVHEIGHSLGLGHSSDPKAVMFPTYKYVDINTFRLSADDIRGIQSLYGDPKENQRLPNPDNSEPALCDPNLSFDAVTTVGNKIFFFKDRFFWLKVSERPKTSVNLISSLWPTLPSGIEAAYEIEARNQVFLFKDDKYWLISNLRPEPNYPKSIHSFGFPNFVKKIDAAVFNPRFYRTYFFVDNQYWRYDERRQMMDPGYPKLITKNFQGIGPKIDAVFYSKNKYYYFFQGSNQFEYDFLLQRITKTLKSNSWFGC

O=C(NO)[C@H]1C[C@H](OC(=O)N2CCCC2)CC[C@@H]1C(=O)N1CCC(c2ccccc2)CC1
pKi [1]: 6.57
pKi (Neutrophil collagenase): 5.06
pKi [2]: 6.05
inhibition [3]: inactive
inhibition [4]: 2%
inhibition [5]: inactive
inhibition [6]: 25%
inhibition [7]: 19%
inhibition [8]: 15%
pKi [9]: 7.14
half-life [10]: 3.4 h
half-life [11]: 0.48 h
Time (Mus musculus [12]): 6 h
Time (Mus musculus [13]): 20 min
Time (Mus musculus [14]): 100 min
